Measured values: ChEMBL document CHEMBL3108674, “6-Alkoxy-5-aryl-3-pyridinecarboxamides, a new series of bioavailable cannabinoid receptor type 1 (CB1) antagonists including peripherally selective compounds” (J Med Chem, 2013)
The source made the active and inactive calls. The rule behind the calls is not given here.

Assays:
Rattus norvegicus [1] = assay: Maximum unbound fraction in rat at 7.9 mg/kg, po; format: ADME, organism-based; design: dose 7.9 mg/kg, route oral; settings: in vivo
[2] = Oral bioavailability in rat at 7.9 mg/kg; format: ADME, organism-based; settings: in vivo
Rattus norvegicus [3] = assay: Reduction of leptin level in high fat diet-fed Sprague-Dawley rat plasma at 30 mg/kg, po qd after 24 days by ELISA; format: functional, organism-based; design: dose 30 mg/kg
Outline: (§1)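 Diet-induced obese Sprague-Dawley rats (high responders), single-housed, groups of n = 9 matched for body weight and MRS body fat; drug given as food admix for 24 days alongside pair-fed groups; body weight and food intake measured daily; body fat by MRS; plasma leptin by ELISA; mean ± SEM, ANOVA with Dunnett's test versus vehicle.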

[4] = Drug uptake in Sprague-Dawley rat brain at 30 mg/kg, po qd after 10 days by LC-MS/MS analysis; format: ADME, organism-based; design: dose 30 mg/kg, route oral; settings: read-out: Drug uptake
[5] = Volume of distribution at steady state in rat at 1 mg/kg, iv; format: ADME, organism-based; design: dose 1 mg/kg, route intravenous; settings: in vivo, read-out: Vdss
[6] = Cmax in Sprague-Dawley rat plasma at 30 mg/kg, po qd after 10 days by LC-MS/MS analysis; format: ADME, organism-based; design: dose 30 mg/kg, route oral
Outline: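 Male Sprague-Dawley rats (n = 3 per compound) given 30 mg/kg/day as feed admix for 10 days; jugular vein catheter implanted 4 days before sampling; on day 10 switched to drug-free high fat chow, then serial K3EDTA blood samples over 24 h; plasma drug levels by LC-MS.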

Cannabinoid receptor 1 [7] = molecular target: T1, Cannabinoid receptor 1 (Homo sapiens, UniProt P21554); assay: Antagonist activity at human CB1 receptor overexpressed in HEK cells assessed as [35S]GTPgamma binding after 1 hr by liquid scintillation counting analysis; format: functional, cell-based, HEK293
Cannabinoid receptor 2 = Cannabinoid receptor 2 (Homo sapiens, UniProt P34972); assay: Displacement of [3H]CP55940 from human CB2 receptor expressed in CHOK1 cells after 1 hr by liquid scintillation counting analysis; format: cell-based, CHO-K1
Outline: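 Membranes from butyrate-treated (5 mM, 24 h) CHO-K1 cells stably expressing human CB2, incubated with 0.3 nM [3H]CP55940 and increasing ligand concentrations, 60 min, 30 °C, pH 7.4 Tris buffer with 0.1% fatty acid-free BSA and 1% DMSO; nonspecific binding with 10 μM CP55940; filtration, scintillation counting; tested in triplicate.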

[8] = Ratio of drug level in brain to plasma in rat; format: ADME; settings: brain and plasma, read-out: BPR
[9] = Cmax in rat plasma at 7.9 mg/kg, po; format: ADME, organism-based; design: dose 7.9 mg/kg, route oral
[10] = Clearance in rat at 1 mg/kg, iv; format: ADME, organism-based; design: dose 1 mg/kg, route intravenous; settings: in vivo
Hepatocyte = assay: Intrinsic clearance in rat hepatocytes at 10 uM by LC-MS/MS analysis; format: ADME, cell-based
[11] = Plasma protein binding in rat; format: ADME, cell-free; settings: read-out: PPB (converted)
[12] = Tmax in rat plasma at 7.9 mg/kg, po; format: ADME, organism-based; design: dose 7.9 mg/kg, route oral
Rattus norvegicus [13] = assay: Reduction in body fat content in high fat diet-fed Sprague-Dawley rat at 30 mg/kg, po qd after 24 days; format: functional, organism-based; design: dose 30 mg/kg; outline: as §1
Liver microsome = assay: Clearance in rat liver microsomes at 2 uM by LC-MS/MS analysis; format: ADME
Outline: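 Rat liver microsomes at 0.5 mg/mL were incubated with 2 μM compound (final) and an NADPH-regenerating system. Aliquots were taken at 1, 3, 6, 9, 15, 25, 35 and 45 min and quenched in acetonitrile containing internal standard. Depletion was measured by LC-MS/MS. Clmic = −slope × 1000 / protein concentration (mg/mL), not corrected for microsomal protein binding.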

Rattus norvegicus [14] = assay: Increase of insulin sensitivity in high fat diet-fed Sprague-Dawley rat assessed as decrease in insulin AUC at 30 mg/kg, po qd administered for 24 days followed by glucose challenge by oral glucose tolerance test; format: functional, organism-based; design: dose 30 mg/kg
[15] = Ratio of drug level in Sprague-Dawley rat brain to plasma at 30 mg/kg, po qd after 10 days by LC-MS/MS analysis; format: ADME, organism-based; design: dose 30 mg/kg, route oral; settings: brain and plasma, read-out: BPR
Rattus norvegicus [16] = species: Rattus norvegicus; assay: Reduction in body weight gain in high fat diet-fed Sprague-Dawley rat at […]; format: functional, organism-based
Plasma = assay: Maximum unbound fraction in rat plasma at 7.9 mg/kg, po; format: ADME, organism-based; design: dose 7.9 mg/kg, route oral; settings: in vivo
Cannabinoid receptor 1 [17] = molecular target: T1, Cannabinoid receptor 1; assay: Displacement of [3H]CP55940 from human CB1 receptor expressed in CHOK1 cells after 1 hr by liquid scintillation counting analysis; format: cell-based, CHO-K1

Chain of Cannabinoid receptor 2 (P34972 whole entry): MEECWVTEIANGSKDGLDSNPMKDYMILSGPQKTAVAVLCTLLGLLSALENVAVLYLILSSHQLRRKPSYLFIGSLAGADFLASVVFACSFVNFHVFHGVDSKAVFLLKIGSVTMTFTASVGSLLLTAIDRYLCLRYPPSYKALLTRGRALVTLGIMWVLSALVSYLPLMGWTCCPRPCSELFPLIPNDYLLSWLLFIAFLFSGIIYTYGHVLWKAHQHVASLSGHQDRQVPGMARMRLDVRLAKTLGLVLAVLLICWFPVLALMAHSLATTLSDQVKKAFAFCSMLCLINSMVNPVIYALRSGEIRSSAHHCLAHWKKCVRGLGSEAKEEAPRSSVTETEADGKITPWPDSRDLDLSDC
T1 sequence (P21554 whole entry): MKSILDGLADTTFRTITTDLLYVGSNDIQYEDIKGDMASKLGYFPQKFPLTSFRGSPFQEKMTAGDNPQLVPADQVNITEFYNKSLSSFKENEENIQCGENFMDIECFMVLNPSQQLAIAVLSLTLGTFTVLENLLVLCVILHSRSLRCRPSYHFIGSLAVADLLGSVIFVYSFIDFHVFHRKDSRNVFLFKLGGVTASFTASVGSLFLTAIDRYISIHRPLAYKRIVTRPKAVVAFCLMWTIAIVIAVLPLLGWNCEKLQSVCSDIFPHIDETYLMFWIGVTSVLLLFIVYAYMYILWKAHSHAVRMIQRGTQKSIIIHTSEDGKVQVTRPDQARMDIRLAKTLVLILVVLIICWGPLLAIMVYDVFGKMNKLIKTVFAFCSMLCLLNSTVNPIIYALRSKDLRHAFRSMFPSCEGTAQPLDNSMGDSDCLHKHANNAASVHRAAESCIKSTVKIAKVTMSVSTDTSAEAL

SMILES	Ki (Cannabinoid receptor 2) [nM]	CLH (Liver microsome) [µL/min/mg]	Ki (Cannabinoid receptor 1 [17]) [nM]	also measured
O=C(N[C@@H]1CCCC[C@H]1O)c1cnc(OCC2CC2)c(-c2ccc(Cl)cc2)c1	> 7000	64		fCmax (Rattus norvegicus [1]): < 28 nM; bioavailability [2]: 23%; Activity (Rattus norvegicus [3]): Active; concentration at 240 h [4]: 1400 ng/g; Vd [5]: 1.8 L/kg; Cmax [6]: 1020 ng/mL; EC50 (Cannabinoid receptor 1 [7]): 3.9 nM; Kp [8]: 0.7; Cmax [9]: 729 ng/mL; clearance [10]: 7.4 mL/min/kg; CLH (Hepatocyte): 3.3 µL/min; fraction unbound [11]: < 0.016; Tmax [12]: 1.9 h; Activity (Rattus norvegicus [13]): Active; Activity (Rattus norvegicus [14]): Active; Kp at 240 h [15]: 1.3; Activity (Rattus norvegicus [16]): Active; Cp(f)max (Plasma): < 11 ng/mL
C[C@](O)(CNC(=O)c1cnc(OCC2CC2)c(-c2ccc(Cl)cc2)c1)C1CC1	> 10000	2.4	34.3	
O=C(N[C@@H]1CCCC[C@H]1O)c1cnc(CCC2CC2)c(-c2ccc(Cl)cc2)c1	> 10000	1503	16.7	
O=C(N[C@@H]1CCCC[C@H]1O)c1cnc(OCc2ccncc2)c(-c2ccc(Cl)cc2)c1	> 10000	118	58.7	
O=C(N[C@@H]1CCCC[C@H]1O)c1cnc(OCC2CC2)c(-c2ccc(OC(F)(F)F)cc2)c1	> 10000	0	23.6	
O=C(N[C@@H]1CCCC[C@H]1O)c1cnc(OC2CCC2)c(-c2ccc(Cl)cc2)c1	> 10000	210	208	
O=C(N[C@@H]1CCCC[C@H]1O)c1cnc(OC2CCCCC2)c(-c2ccc(Cl)cc2)c1	> 10000	662	3030	
